Measurements as given in ChEMBL document CHEMBL4190269, “Design, synthesis and biological evaluation of novel 6-substituted pyrrolo [3,2-d] pyrimidine analogues as antifolate antitumor agents” (2017).
The source made the active and inactive calls. The calls are words filed in the database; no cut-off is given here.

What was measured:
A549 [1] = test: Inhibition of colony formation in human A549 cells at 20 uM treated for 48 hrs followed by compound washout measured after 8 days by Giemsa staining based assay; assay type: functional, cell-based
Summary of the method: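 About 100 A549 cells per well plated and kept 24 h in RPMI with 10% dFBS and 2 nM LCV at 37 °C, 5% CO2. Compound at 0-20 μM added for 48 h, then medium replaced with drug-free medium for 8 days. Colonies fixed in methanol 30 min, Giemsa-stained 30 min, then counted.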

HL-60 [2] = test: Antiproliferative activity against human HL60 cells after 48 hrs by MTS assay; assay type: functional; settings: HL-60, 48 h
Summary of the method: (§1)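 Cells in RPMI-1640 or DMEM with 10% FBS, 37 °C, 5% CO2. Exponentially growing cells seeded at 5 × 10^3 per well and grown 12 h. Compounds added at 10 nM to 100 μM for 48 h. MTS reagent added for 3 h, then OD read at 490 nm. 0.1% DMSO as control. Mean viability from three independent experiments.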

A549 [3] = test: Antiproliferative activity against human A549 cells after 48 hrs by MTS assay; assay type: functional; settings: A549, 48 h; summary of the method: as §1
NCI-H1299 = test: Antiproliferative activity against human NCI-H1299 cells after 48 hrs by MTS assay; assay type: functional; settings: NCI-H1299, 48 h; summary of the method: as §1
HeLa = test: Antiproliferative activity against human HeLa cells after 48 hrs by MTS assay; assay type: functional; summary of the method: as §1
HCT-116 = test: Antiproliferative activity against human HCT116 cells after 48 hrs by MTS assay; assay type: functional; settings: HCT-116, 48 h
HT-29 = test: Antiproliferative activity against human HT-29 cells after 48 hrs by MTS assay; assay type: functional; settings: HT-29, 48 h; summary of the method: as §1
[4] = molecular target: T1, Dihydrofolate reductase (Homo sapiens) (UniProt P00374); test: Inhibition of recombinant human DHFR at 100 uM using dihydrofolate as substrate in presence of NADPH by spectrophotometric method relative to control
T1 sequence (whole entry): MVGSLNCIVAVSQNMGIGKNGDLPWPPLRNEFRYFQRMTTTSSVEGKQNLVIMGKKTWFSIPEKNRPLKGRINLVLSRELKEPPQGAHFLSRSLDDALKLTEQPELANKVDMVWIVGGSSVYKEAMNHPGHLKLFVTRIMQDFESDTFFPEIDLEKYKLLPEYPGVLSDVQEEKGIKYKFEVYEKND
Summary of the method: (§2)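 Recombinant human DHFR assayed with 0.1 mM dihydrofolate, 0.3 mM NADPH and 100 mM KCl, pH 7.5, 32 °C. Reaction started by adding enzyme and followed as OD change at 340 nm. Percent inhibition recorded at 1, 10 and 100 μM.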

[5] = molecular target: T1, Dihydrofolate reductase (Homo sapiens); test: Inhibition of recombinant human DHFR at 1 to 10 uM using dihydrofolate as substrate in presence of NADPH by spectrophotometric method; summary of the method: as §2
HL-60 [6] = test: Antiproliferative activity against human HL60 cells up to 1000 uM after 48 hrs in presence of excess of adenosine and AICA by MTS assay; assay type: functional, cell-based
HL-60 [7] = test: Antiproliferative activity against human HL60 cells up to 1000 uM after 48 hrs in presence of excess of thymidine by MTS assay; assay type: functional, cell-based
A549 [8] = test: Cell cycle arrest in human A549 cells assessed as accumulation at G1 phase at 1 uM after 72 hrs by propidium iodide staining based flow cytometry (reference value: 40.9%); assay type: functional
Summary of the method: (§3)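 A549 cells treated 72 h in RPMI1640 with 10% dFBS and 2 nM LCV. Washed twice in ice-cold PBS and fixed in 70% ethanol at 4 °C overnight. Stained ≥20 min at room temperature in the dark with 50 μg/mL PI and 100 μg/mL RNase. Phase percentages from 1 × 10^4 cells by flow cytometry. DMSO-treated cells as reference.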

A549 [9] = test: Cell cycle arrest in human A549 cells assessed as accumulation at S phase at 1 uM after 72 hrs by propidium iodide staining based flow cytometry (reference value: 51.3%); assay type: functional; summary of the method: as §3
A549 [10] = test: Cell cycle arrest in human A549 cells assessed as accumulation at G2 phase at 1 uM after 72 hrs by propidium iodide staining based flow cytometry (reference value: 7.8%); assay type: functional; summary of the method: as §3
A549 [11] = test: Cell cycle arrest in human A549 cells assessed as accumulation at G1 phase at 10 uM after 72 hrs by propidium iodide staining based flow cytometry (reference value: 40.9%); assay type: functional; summary of the method: as §3
A549 [12] = test: Cell cycle arrest in human A549 cells assessed as accumulation at S phase at 10 uM after 72 hrs by propidium iodide staining based flow cytometry (reference value: 51.3%); assay type: functional; summary of the method: as §3
A549 [13] = test: Cell cycle arrest in human A549 cells assessed as accumulation at G2 phase at 10 uM after 72 hrs by propidium iodide staining based flow cytometry (reference value: 7.8%); assay type: functional; summary of the method: as §3
A549 [14] = test: Induction of apoptosis in human A549 cells assessed as necrotic cells at 1 uM after 72 hrs by Annexin V-FITC/propidium iodide staining based flow cytometry (reference value: 3.58%); assay type: functional
Summary of the method: (§4)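 A549 cells exposed 72 h in RPMI with 10% dFBS and 2 nM LCV, with an untreated control. Harvested by trypsinization and washed twice in cold PBS. Stained with annexin V-FITC/PI and ≥1 × 10^4 cells analyzed by flow cytometry. Quadrants: LR early apoptosis, UR late apoptosis/necrosis, UL dead, LL viable.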

A549 [15] = test: Induction of apoptosis in human A549 cells assessed as late apoptotic cells at 1 uM after 72 hrs by Annexin V-FITC/propidium iodide staining based flow cytometry (reference value: 1.24%); assay type: functional; summary of the method: as §4
A549 [16] = test: Induction of apoptosis in human A549 cells assessed as live cells at 1 uM after 72 hrs by Annexin V-FITC/propidium iodide staining based flow cytometry (reference value: 94.86%); assay type: functional; summary of the method: as §4
A549 [17] = test: Induction of apoptosis in human A549 cells assessed as early apoptotic cells at 1 uM after 72 hrs by Annexin V-FITC/propidium iodide staining based flow cytometry (reference value: 0.32%); assay type: functional; summary of the method: as §4
A549 [18] = test: Induction of apoptosis in human A549 cells assessed as necrotic cells at 10 uM after 72 hrs by Annexin V-FITC/propidium iodide staining based flow cytometry (reference value: 3.58%); assay type: functional; summary of the method: as §4
A549 [19] = test: Induction of apoptosis in human A549 cells assessed as late apoptotic cells at 10 uM after 72 hrs by Annexin V-FITC/propidium iodide staining based flow cytometry (reference value: 1.24%); assay type: functional; summary of the method: as §4
A549 [20] = test: Induction of apoptosis in human A549 cells assessed as live cells at 10 uM after 72 hrs by Annexin V-FITC/propidium iodide staining based flow cytometry (reference value: 94.86%); assay type: functional; summary of the method: as §4
A549 [21] = test: Induction of apoptosis in human A549 cells assessed as early apoptotic cells at 10 uM after 72 hrs by Annexin V-FITC/propidium iodide staining based flow cytometry (reference value: 0.32%); assay type: functional; summary of the method: as §4

GI50 (HL-60 [2]) [µM]	GI50 (A549 [3]) [µM]	GI50 (NCI-H1299) [µM]	GI50 (HeLa) [µM]	GI50 (HCT-116) [µM]	GI50 (HT-29) [µM]	Compound	further results
40.1	83	> 100	> 100	> 100	> 100	Nc1nc2c(Br)c(CNc3ccc(C(=O)N[C@@H](CCC(=O)O)C(=O)O)cc3)[nH]c2c(=O)[nH]1	
> 100	> 100	> 100	> 100	> 100	> 100	CCN(Cc1cc2nc(N)[nH]c(=O)c2[nH]1)c1ccc(C(=O)N[C@@H](CCC(=O)O)C(=O)O)cc1	
15.5	57.3	68.4	82.7	> 100	98.5	C=CCn1c(CNc2ccc(C(=O)N[C@@H](CCC(=O)O)C(=O)O)cc2)cc2nc(N)[nH]c(=O)c21	
13.5	46	51.3	94.4	> 100	> 100	Cn1c(CNc2ccc(C(=O)N[C@@H](CCC(=O)O)C(=O)O)cc2)cc2nc(N)[nH]c(=O)c21	
0.038	0.014	0.072	> 100	0.13	> 100	CN(Cc1cnc2nc(N)nc(N)c2n1)c1ccc(C(=O)N[C@@H](CCC(=O)O)C(=O)O)cc1 [METHOTREXATE]	Activity (A549 [8]): 62%; Activity (A549 [9]): 38%; Activity (A549 [10]): 0%

More lines, now with the values behind:

Compound	GI50 (HL-60 [2]) [µM]	GI50 (A549 [3]) [µM]	GI50 (NCI-H1299) [µM]	GI50 (HeLa) [µM]	GI50 (HCT-116) [µM]	GI50 (HT-29) [µM]	further results
Nc1nc2cc(CCc3ccc(C(=O)N[C@@H](CCC(=O)O)C(=O)O)cc3)[nH]c2c(=O)[nH]1	8.92	0.73	1.72	73.1	54.6	99.1	inhibition (A549 [1]): Active; inhibition [4]: 66.7%; inhibition [5]: Active; Activity (HL-60 [6]): Active; Activity (HL-60 [7]): Active; Activity (A549 [8]): 33.7%; Activity (A549 [9]): 51.3%; Activity (A549 [10]): 15%; Activity (A549 [11]): 35%; Activity (A549 [12]): 45.6%; Activity (A549 [13]): 19.4%; Activity (A549 [14]): 4.46%; Activity (A549 [15]): 1.07%; Activity (A549 [16]): 94.08%; Activity (A549 [17]): 0.39%; Activity (A549 [18]): 3.56%; Activity (A549 [19]): 3.21%; Activity (A549 [20]): 88.02%; Activity (A549 [21]): 4.4%
Nc1nc2c(I)c(CNc3ccc(C(=O)N[C@@H](CCC(=O)O)C(=O)O)cc3)[nH]c2c(=O)[nH]1	54.2	> 100	> 100	> 100	> 100	> 100	
C#CCN(Cc1cc2nc(N)[nH]c(=O)c2[nH]1)c1ccc(C(=O)N[C@@H](CCC(=O)O)C(=O)O)cc1	> 100	> 100	> 100	> 100	> 100	> 100	
Nc1nc2cc(CNc3ccc(C(=O)N[C@@H](CCC(=O)O)C(=O)O)cc3)[nH]c2c(=O)[nH]1	47.4	79	73.1	85.1	> 100	> 100	
CN(Cc1cc2nc(N)[nH]c(=O)c2[nH]1)c1ccc(C(=O)N[C@@H](CCC(=O)O)C(=O)O)cc1	> 100	> 100	> 100	> 100	> 100	> 100	
